The values that follow come from ChEMBL document CHEMBL1125212, “Dual-action cephalosporins: cephalosporin 3'-quinolone carbamates” (J Med Chem, 1991).

≈ marks a conversion by molar mass, not a printed value.

For assay [1], the system named is Escherichia coli. The assay is described as follows: The compound was evaluated for the inhibition of [14C]- Pen G binding to Escherichia coli UB1005 PBP2 66 kDa. Type of assay: functional. Put shortly:
(§1)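 Penicillin-binding protein assay using solubilized membranes from sonicated E. coli UB1005. Binding was read as inhibition of [14C]penicillin G binding to the PBPs.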

For assay [2], the system named is Escherichia coli. The assay is described as follows: The compound was evaluated for the inhibition of [14C]- Pen G binding to Escherichia coli UB1005 PBP1b 90 kDa. The class given is functional. The essentials: as §1
Assay [3] relates to Escherichia coli. The assay is described as follows: The compound was evaluated for the inhibition of [14C]- Pen G binding to Escherichia coli UB1005 PBP1a 90 kDa. Type of assay: functional. Put shortly: as §1
For assay [4], the system named is Escherichia coli. The assay is described as follows: Minimum inhibitory concentration for inhibition of [14C]- Pen G binding to Escherichia coli UB1005. Type of assay: functional. The essentials: as §1
The subject of assay [5] is Escherichia coli. The assay is described as follows: The compound was evaluated for the inhibition of [14C]- Pen G binding to Escherichia coli UB1005 PBP3 60 kDa. The class given is functional. Put shortly: as §1
Another assay relates to Enterococcus faecalis. The assay can be described thus: The compound was tested in vitro for minimum inhibitory concentration against Enterococcus faecalis ATCC 29212. Type of assay: functional. Put shortly:
(§2)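 Agar dilution on Mueller-Hinton agar using 2-fold serial dilutions, giving final 128 to 0.0156 μg/mL (extended to 0.000977 μg/mL where needed). Inoculum was overnight broth culture diluted 100-fold, about 3×10^4 CFU/spot, applied by replicator. MIC read after overnight incubation at 36 °C.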

Assay [6] concerns Escherichia coli. The assay can be described thus: The compound was tested in vitro for minimum inhibitory concentration against Escherichia coli ATCC 25922. Type of assay: functional. The essentials:
as §2

In a further assay the test system is Serratia marcescens. The assay is described as follows: The compound was tested in vitro for minimum inhibitory concentration against Serratia marcescens 1071. The class given is functional. Put shortly: as §2
Assay [7] relates to Escherichia coli. The assay is described as follows: The compound was tested in vitro for minimum inhibitory concentration against Escherichia coli 257. The class given is functional. The essentials: as §2
In assay [8] the test system is Staphylococcus aureus. The assay is described as follows: The compound was tested in vitro for minimum inhibitory concentration against Staphylococcus aureus 67-0. Type of assay: functional. Put shortly:
as §2

A further assay has as its system Streptococcus pyogenes. The assay is described as follows: The compound was tested in vitro for minimum inhibitory concentration against Streptococcus pyogenes. Type of assay: functional. Put shortly: (§3)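 Streptococci tested by agar dilution on brain heart infusion agar with 20 units/mL bovine liver catalase. Final drug range 128 to 0.0156 μg/mL by 2-fold steps, extended to 0.000977 μg/mL when required. Inoculum about 3×10^4 CFU/spot from overnight broth diluted 100-fold. MIC after overnight incubation at 36 °C.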

In the next assay the test system is Proteus vulgaris. The assay can be described thus: The compound was tested in vitro for minimum inhibitory concentration against Proteus vulgaris 1028 BC. Type of assay: functional. Put shortly:
(§4)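 Proteus MICs by agar dilution on Mueller-Hinton medium containing 3% agar. Serial 2-fold dilutions gave final 128 to 0.0156 μg/mL (further to 0.000977 μg/mL). Inoculum was overnight broth diluted 100-fold, about 3×10^4 CFU/spot. Plates read after overnight incubation at 36 °C.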

Assay [9] deals with Staphylococcus aureus. The assay is described as follows: The compound was tested in vitro for minimum inhibitory concentration against Staphylococcus aureus smith. The class given is functional. Put shortly: as §2
The subject of another assay is Klebsiella pneumoniae. The assay can be described thus: The compound was tested in vitro for minimum inhibitory concentration against Klebsiella pneumoniae A. Type of assay: functional. The essentials: as §2
Another assay concerns Proteus mirabilis. The assay is described as follows: The compound was tested in vitro for minimum inhibitory concentration against Proteus mirabilis 90. The class given is functional. Put shortly:
as §4

The test system of assay [10] is Escherichia coli. The assay can be described thus: The compound was evaluated for the inhibition of [14C]- Pen G binding to Escherichia coli UB1005 penicillin-binding protein 3 60 kDa. Put shortly:
(§5)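 Membranes from sonicated E. coli UB1005 were solubilized. Binding to penicillin-binding proteins was measured as inhibition of [14C]penicillin G binding.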

Another assay concerns Enterobacter cloacae. The assay can be described thus: The compound was tested in vitro for minimum inhibitory concentration against Enterobacter cloacae P99. Type of assay: functional.
The test system of assay [11] is Pseudomonas aeruginosa. The assay can be described thus: The compound was tested in vitro for minimum inhibitory concentration against Pseudomonas aeruginosa 18S/H. The class given is functional. The essentials:
as §2

The next assay has as its system Citrobacter freundii. The assay can be described thus: The compound was tested in vitro for minimum inhibitory concentration against Citrobacter Freundii BS-16. The class given is functional. The essentials:
as §2

The subject of assay [12] is Escherichia coli. The assay can be described thus: The compound was evaluated for the inhibition of [14C]- Pen G binding to Escherichia coli UB1005 penicillin-binding protein 1b 90 kDa. Put shortly: as §5
For assay [13], the system named is Escherichia coli. The assay can be described thus: The compound was evaluated for the inhibition of [14C]- Pen G binding to Escherichia coli UB1005 penicillin-binding protein 2 66 kDa. Put shortly: as §5
The next assay has as its system Streptococcus pneumoniae. The assay can be described thus: The compound was tested in vitro for minimum inhibitory concentration against Streptococcus pneumoniae 6301. Type of assay: functional. Put shortly: as §3
For assay [14], the system named is Escherichia coli. The assay is described as follows: Minimum inhibitory concentration for inhibition of [14C]- Pen G binding to Escherichia coli UB1005. Type of assay: functional. Put shortly:
as §5

Assay [15] concerns Staphylococcus aureus. The assay can be described thus: The compound was tested in vitro for minimum inhibitory concentration against Staphylococcus aureus 753. Type of assay: functional, staphylococcus aureus smith. Put shortly:
as §2

A further assay deals with Micrococcus luteus. The assay can be described thus: The compound was tested in vitro for minimum inhibitory concentration against Micrococcus luteus ATCC 9341. The class given is functional. Put shortly: as §2
In assay [16] the test system is Escherichia coli. The assay is described as follows: The compound was tested in vitro for minimum inhibitory concentration against Escherichia coli TEM-1. The class given is functional. Put shortly:
as §2

Assay [17] relates to Pseudomonas aeruginosa. The assay is described as follows: The compound was tested in vitro for minimum inhibitory concentration against Pseudomonas aeruginosa 8780. Type of assay: functional. The essentials:
as §2

Assay [18] relates to Escherichia coli. The assay can be described thus: The compound was evaluated for the inhibition of [14C]- Pen G binding to Escherichia coli UB1005 penicillin-binding protein 1a 90 kDa. Put shortly:
as §5

With `CCN1CCN(C(=O)N[C@@H](C(=O)N[C@@H]2C(=O)N3C(C(=O)O)=C(CSc4nnnn4C)CS[C@H]23)c2ccc(O)cc2)C(=O)C1=O` [CEFOPERAZONE], the Inhibitory concentration in the assay on Escherichia coli [1] was 2 µg/mL; with Escherichia coli [2], 10 µg/mL; with Escherichia coli [3], 10 µg/mL; in the assay with Escherichia coli [5], under 0.1 µg/mL. Moreover, the lowest concentration to inhibit growth against Escherichia coli [4] (MIC) was 1 mg/L (≈ 1.55 µM).
For `CC(=O)OCC1=C(C(=O)O)N2C(=O)[C@@H](NC(=O)COc3ccccc3)[C@H]2SC1`, the MIC – broadly, the least concentration at which growth counts as inhibited – is 32 mg/L (≈ 78.7 µM) in the assay on Enterococcus faecalis; 128 mg/L (≈ 315 µM) against Escherichia coli [6]; over 128 mg/L against Serratia marcescens; 64 mg/L (≈ 157 µM) in the assay with Escherichia coli [7]; 128 mg/L (≈ 315 µM) with Staphylococcus aureus [8]; 0.125 mg/L (≈ 0.308 µM) in the assay with Streptococcus pyogenes. In addition, the MIC against Proteus vulgaris is over 128 mg/L; against Staphylococcus aureus [9] it was 0.063 mg/L (≈ 0.155 µM); against Klebsiella pneumoniae, 128 mg/L (≈ 315 µM); in the assay with Proteus mirabilis, 32 mg/L (≈ 78.7 µM); with Enterobacter cloacae, over 128 mg/L; in the assay with Pseudomonas aeruginosa [11], over 128 mg/L. The MIC was over 128 mg/L against Citrobacter freundii; 0.125 mg/L (≈ 0.308 µM) against Streptococcus pneumoniae; over 128 mg/L in the assay with Escherichia coli [14]; 128 mg/L (≈ 315 µM) in the assay with Staphylococcus aureus [15]; 0.125 mg/L (≈ 0.308 µM) in the assay on Micrococcus luteus; 128 mg/L (≈ 315 µM) in the assay with Escherichia coli [16]. The compound further displayed an MIC against Pseudomonas aeruginosa [17] of over 128 mg/L. The Inhibitory concentration in the assay on Escherichia coli [10] was 10 µg/mL; with Escherichia coli [12], 100 µg/mL; in the assay with Escherichia coli [13] it was over 100 µg/mL; in the assay with Escherichia coli [18] it was 0.5 µg/mL.
`CC(C)(O/N=C(\C(=O)N[C@@H]1C(=O)N2C(C(=O)[O-])=C(C[n+]3ccccc3)CS[C@H]12)c1csc(N)n1)C(=O)O` [CEFTAZIDIME]: the Inhibitory concentration with Escherichia coli [1] was over 100 µg/mL; with Escherichia coli [2], 10 µg/mL; in the assay with Escherichia coli [3], 10 µg/mL; with Escherichia coli [5] it was 0.5 µg/mL. In the assay on Escherichia coli [4], this compound yielded an MIC of 0.1 mg/L (≈ 0.183 µM).
